Source: PubChem
This excerpt belongs to a sample that is enriched for hits.
UPR XBP1 act: adaptive UPR (XBP1) activation; CHO-XBP1 luciferase reporter, IRE1-XBP1 UPR activation, luminescence; percent of tunicamycin response, DMSO as zero; activation, % at 20 µM; 330,000 tested, 0.33% active; AID 463104;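 active = versus positive control, 20 µM dose yields 30% or more activation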
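Assay system: CHO-XBP1 luciferase reporter cells; Schedule: 6 h treatment, 37 °C; Detection: glow luminescence from Steady-Glo reagent; Benchmarks: high control tunicamycin 10 µg/mL final, low control DMSO vehicle only.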
PvdQ inh: blocks Pseudomonas aeruginosa PvdQ acylase activity; purified PvdQ acylase, fluorescence plate reader; inhibition, % at 10 µM; 340,000 tested, 0.063% active; in the data active = inhibition above about 30%, passing the limit was not always enough
UPR CHOP act: apoptotic UPR (CHOP) activation; CHO-CHOP luciferase reporter, luminescence; percent of tunicamycin response over DMSO baseline; activation, % at 10 µM; 330,000 tested, 0.34% active; AID 449763;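 active = at 10 µM dose, activation of 40% or more, normalized to positive control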
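System: CHO-CHOP luciferase reporter cell line; amount: 500 cells/well; buffer or medium: F12 medium containing 10% fetal bovine serum; incubation: 6 h compound exposure at 37 °C after overnight seeding; measured by: luciferase luminescence after 10 min with Steady-Glo reagent; evaluation: % reporter activation, DMSO baseline versus tunicamycin full activation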
CHOP inhibitor: inhibitors of CHOP induction in ER stress response; CHO-K1 CHOP-promoter luciferase, tunicamycin-induced, 15-18 h; inhibition, % at 10 µM; 220,000 tested, 3.8% active; AID 2732;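 active = compounds that reduced the stress-induced luciferase reporter signal by more than about 70% of percent inhibition, limit read from the data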
A number is an active result; – = inactive; · = not tested or not shown.

SMILES | UPR XBP1 act | PvdQ inh | UPR CHOP act | CHOP inhibitor
CC1CN(CC(=O)Nc2nc(-c3ccc(Cl)cc3)cs2)CC(C)O1 (centres undefined) | · | – | · | ·
C=C(C)c1cccc(C(C)(C)NC(=O)Nc2cc(C)ccn2)c1 | – | – | – | 91.6
O=S(=O)(NCc1ccccc1F)NCc1ccccc1F | – | – | – | –
COc1cccc(NC(=O)Nc2ccc(C)c(Cl)c2)c1 | – | – | – | 88
Cc1ccc(Nc2nnc(SCC(=O)Nc3ncc(C(F)(F)F)cc3Cl)s2)cc1 | – | – | – | 74.0
CCOC(=O)c1c(C)[nH]c(C(=O)COC(=O)C(C)Oc2ccc(Cl)cc2Cl)c1C (centres undefined) | – | – | – | 74.6
COc1cc([C@@H]2C[C@H]3CN(c4ccccc4)C(=O)[C@]34CCCN24)cc(OC)c1OC | – | – | – | 78.0
CN1CCN(C2CCN(Cc3ccc(O)c4ncccc34)CC2)CC1 | – | – | – | ·
O=C1C(Cl)=C(N2CCCCCC2)C(=O)N1c1ccc(Cl)cc1 | – | – | – | ·
CCCc1cc(C(=O)OC)c(NC(=O)OCC)s1 | – | – | – | 74.0
CCOC(=O)C1CCN(S(=O)(=O)c2ccc3c(c2)CC(=O)N3C)CC1 | – | – | – | ·
Cc1nn(-c2ccccc2)c(N)c1C(c1ccc(C(C)C)cc1)c1c(C)nn(-c2ccccc2)c1N | – | – | – | 84.8
CC1(C)Cc2c(c(N3CCOCC3)nc3sc4c(NCc5ccco5)nnnc4c23)CS1 | – | – | – | –
COc1ccc(NC(=O)Cn2nnc(-c3ccccc3NC(=O)c3ccco3)n2)cc1 | – | – | – | 81.7
CCOC(=O)C1=C(C)OC(N)=C(C#N)C1C1CCCCC1 (centres undefined) | – | – | – | –
O=C(COc1ccccc1)N=C1SC2CS(=O)(=O)CC2N1c1ccc(F)cc1F (centres undefined) | – | – | – | ·
COc1ccc(/C=C/C(=O)OCCCN(C)C)cc1 | – | – | – | –
Cc1ccc(OCCC(=O)OCC(=O)Nc2ccc3c(c2)OCO3)cc1 | – | – | – | ·
O=C(NCc1nnc(SCC(=O)N2CCOCC2)o1)c1ccccc1F | – | – | – | –
CCC(C)(C)c1ccc(OCCCC[n+]2ccc(C)cc2)c(C(C)(C)CC)c1 | – | · | – | 76.2
CCCCN(CC)C(=O)c1cc2c(=O)[nH]c3ccc(C)cc3c2s1 | – | – | – | ·
CC(C)CCNC(=O)NC(=O)CSc1nnc(-c2ccccc2Br)o1 | – | – | – | 86.6
O=C1COc2ccc(S(=O)(=O)CCC(=O)NC3CCCCC3)cc2N1 | – | – | – | ·
Cc1ccc(S(=O)c2ccc(C)cc2)cc1 | – | 79 | – | –
CN(C)c1ccc(/C=N\Nc2nc(-c3ccccc3)cc(=O)[nH]2)cc1 | – | – | – | 89
SMILES | UPR XBP1 act | PvdQ inh | UPR CHOP act | CHOP inhibitor
Cn1nnnc1-c1cc(Br)ccc1NC(=O)c1ccccc1 | – | – | – | 76
Cc1ccc(CCNC(=O)CCS(=O)(=O)c2ccc(Br)cc2)cc1 | – | 30 | – | –
COC(=O)c1ccc(Nc2cc(C)nc3ccc(C)cc23)cc1 | – | – | – | –
CS(=O)(=O)N1CCN(c2ccc(NC(=O)c3ccc(-c4ccc(Cl)cc4)o3)cc2)CC1 | – | – | – | 75
CCOc1ccc(NC(=O)c2ccc(F)c(S(=O)(=O)N3CCN(c4ccccn4)CC3)c2)cc1 | – | – | – | –
COc1ccc(C2=NN(C(=O)c3ccccc3)C(c3ccc(OC)c(OC)c3)C2)c(OC(C)=O)c1 (centres undefined) | – | – | – | ·
O=C(Nc1ccc2ccccc2n1)Nc1ccccc1F | – | – | – | ·
Cn1c(N=Cc2ccc([N+](=O)[O-])cc2)c(N)c(=O)n(C)c1=O | · | – | · | ·
Cc1ccc(C(=O)OCC(=O)N(CC(C)C)c2c(N)n(Cc3ccccc3)c(=O)[nH]c2=O)cc1[N+](=O)[O-] | – | – | – | ·
CC(NC(=O)CSc1nc2c(c(C(F)(F)F)n1)CCc1ccccc1-2)c1ccccc1 (centres undefined) | – | – | – | –
O=c1cc(N=Nc2ccc(Cl)cc2)[nH]c(=O)[nH]1 | · | – | · | 105
COc1ccc(CC(=O)Nc2cc3oc4ccccc4c3cc2OC)cc1 | – | – | – | –
OC(COc1ccc2cc(Br)ccc2c1)CN1CCN(c2ccccn2)CC1 (centres undefined) | – | – | – | 79
O=C(COc1ccccc1-c1ccccc1)N/N=C/c1ccccn1 | – | – | – | 77.5
O=C(Cc1cccc(NC(=O)C2CCN(C(=O)C3CCCC3)CC2)c1)Nc1cccc(C(=O)N2CCCCC2)c1 | · | – | · | ·
Cc1nc(NC(=O)CC(C)C)sc1-c1csc(Nc2ccc(Cl)cc2)n1 | – | – | – | 70.9
O=C(CC1SC(=O)N(Cc2ccccc2)C1=O)Nc1nccs1 (centres undefined) | – | – | – | 87
CCC1=C2CC[C@H]3C(=O)NC(=O)[C@H]3[C@H]2[C@@]2(Cc3ccccc3)C(=NCC(=O)OC)OC(=O)N2C1=O | – | – | – | –
COc1cc(C(C[N+](=O)[O-])c2c(-c3ccccc3)cc3ccccn23)cc(OC)c1OC (centres undefined) | – | – | – | –
Cc1nn(Cc2cccc(C(=O)NN)c2)c(C)c1Cl | – | – | – | –
CC(CCc1ccccc1)NC(=O)c1ccccc1 (centres undefined) | – | – | – | –
CCOC(=O)c1cnc(SCC(=O)Nc2cc(OC)cc(OC)c2)nc1N | – | – | – | 76
Cc1cc(C)nc(N2CCC(C(=O)Nc3ccc4c(c3)CCC4)CC2)n1 | – | – | – | 82.3
NC(=O)c1ccsc1NC(=O)c1ccc(S(=O)(=O)N2CCCC2)cc1 | – | – | – | –
Cc1ccc(NC(=O)c2sccc2SCc2cccc(C(F)(F)F)c2)cc1 | – | – | – | 80
SMILES | UPR XBP1 act | PvdQ inh | UPR CHOP act | CHOP inhibitor
COc1ccc(/C=C/c2cc(O)cc(OC3OC(CO)C(O)C(O)C3O)c2)cc1 (centres undefined) | · | – | · | ·
CC(=O)Nc1ccc(NC(=O)c2ccnn2C)cc1 | – | – | – | ·
Cc1cc2nc3n(c2cc1C)CC1CC(C(=O)NCc2ccco2)N(C)C31 (centres undefined) | – | – | – | –
S=C(NNc1ccnc2cc(Cl)ccc12)Nc1ccccc1Cl | – | – | – | 96
NC(=O)CNC(=O)[C@@H]1CC2(CC(c3ccccc3)=NO2)CN1C(=O)c1ccc(Br)cc1 (some centres undefined) | – | – | – | –
Fc1ccc(NC(=S)N2CCCc3ccccc32)cc1 | – | – | – | –
CCCCc1nc(N)c(C#N)c(-c2ccco2)c1CCC | – | – | – | 76.6
CCC(=O)Nc1nnc(Sc2ccc(N(C)C)cc2)s1 | – | – | – | –
CC(CCc1ccccc1)NC(=O)c1ccc(C(=O)NC(C)CCc2ccccc2)cc1 (centres undefined) | – | – | – | 82
